From ChEMBL document CHEMBL5712911, “A homogeneous bioluminescent immunoassay to probe cellular signaling pathway regulation” (Commun Biol, 2020)
The source made the active and inactive calls. The rule behind the calls is not given here.

Legend:
[1] = biological target: T1, Retinoblastoma-associated protein (Homo sapiens) (UniProt P06400); experiment: Inhibition of RB protein in human MCF7 cells assessed as reduction in 17beta-estradiol-induced Rb phosphorylation at Ser807/811 residue by NanoBiT cell-based immunoassay
T1 sequence (whole entry): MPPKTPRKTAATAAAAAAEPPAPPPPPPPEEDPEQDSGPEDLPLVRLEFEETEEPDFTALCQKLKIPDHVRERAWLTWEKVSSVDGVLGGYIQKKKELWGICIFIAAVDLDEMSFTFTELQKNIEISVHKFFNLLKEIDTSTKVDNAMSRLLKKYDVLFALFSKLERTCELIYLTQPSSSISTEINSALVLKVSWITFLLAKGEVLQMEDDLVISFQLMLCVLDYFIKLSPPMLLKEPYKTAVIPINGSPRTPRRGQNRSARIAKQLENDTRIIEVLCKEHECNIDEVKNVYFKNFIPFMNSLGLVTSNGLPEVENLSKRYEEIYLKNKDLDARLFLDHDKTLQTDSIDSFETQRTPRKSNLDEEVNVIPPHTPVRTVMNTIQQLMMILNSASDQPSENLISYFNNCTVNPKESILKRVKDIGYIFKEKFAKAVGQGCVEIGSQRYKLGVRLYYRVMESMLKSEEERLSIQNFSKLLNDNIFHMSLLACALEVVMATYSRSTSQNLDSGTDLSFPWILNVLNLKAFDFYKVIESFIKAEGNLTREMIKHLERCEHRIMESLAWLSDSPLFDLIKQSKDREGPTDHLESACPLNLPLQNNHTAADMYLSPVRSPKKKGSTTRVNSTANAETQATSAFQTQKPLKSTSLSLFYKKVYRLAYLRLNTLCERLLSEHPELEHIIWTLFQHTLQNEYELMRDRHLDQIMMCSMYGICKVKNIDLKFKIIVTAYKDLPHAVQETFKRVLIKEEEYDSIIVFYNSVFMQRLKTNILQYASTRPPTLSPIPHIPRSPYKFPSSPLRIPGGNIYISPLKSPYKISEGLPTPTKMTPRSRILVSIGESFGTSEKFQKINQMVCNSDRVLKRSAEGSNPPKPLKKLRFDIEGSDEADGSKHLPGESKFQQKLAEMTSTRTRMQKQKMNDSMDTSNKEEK

[2] = biological target: T1, Retinoblastoma-associated protein (Homo sapiens); experiment: Inhibition of RB protein in human MCF7 cells assessed as reduction in 17beta-estradiol-induced Rb phosphorylation at Ser780 residue by NanoBiT cell-based immunoassay
[3] = biological target: T1, Retinoblastoma-associated protein (Homo sapiens); experiment: Inhibition of RB protein in human MCF7 cells assessed as reduction in EGF-induced Rb phosphorylation at Ser807/811 residue by NanoBiT cell-based immunoassay
[4] = biological target: T1, Retinoblastoma-associated protein (Homo sapiens); experiment: Inhibition of RB protein in human MCF7 cells assessed as reduction in EGF-induced Rb phosphorylation at Ser780 residue by NanoBiT cell-based immunoassay
[5] = Effect on total IkappaBalpha level in human MCF7 cells measured after 4 hrs by NanoBiT cell-based immunoassay; assay type: toxicity; conditions: mcf7, 4 h
Procedure, shortened: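 MCF-7 cells (50,000/well) held overnight at 37 °C, 5% CO2 without serum, then given a compound titration for 4 h. Lysed 20 min in buffer with 0.1% digitonin and protease/phosphatase inhibitors; mouse and rabbit anti-IκBα primaries plus NanoBiT-labelled anti-mouse/anti-rabbit secondaries added, 90 min at 23 °C; Nano-Glo substrate; luminescence read. Means ± S.E.M., n = 3 technical replicates.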

[6] = biological target: Small ribosomal subunit protein eS6 (Homo sapiens) (UniProt P62753); experiment: Inhibition of S6 ribosomal protein in HEK293 cells assessed as reduction in insulin-induced S6 phosphorylation at Ser235/236 residue by NanoBiT cell-based immunoassay
[7] = biological target: Small ribosomal subunit protein eS6 (Homo sapiens) (UniProt P62753); experiment: Inhibition of S6 ribosomal protein in HEK293 cells assessed as reduction in insulin-induced S6 phosphorylation at Ser240/244 residue by NanoBiT cell-based immunoassay
[8] = biological target: Small ribosomal subunit protein eS6 (Homo sapiens) (UniProt P62753); experiment: Inhibition of S6 ribosomal protein in HEK293 cells assessed as reduction in serum-induced S6 phosphorylation at Ser235/236 residue by NanoBiT cell-based immunoassay
[9] = biological target: Small ribosomal subunit protein eS6 (Homo sapiens) (UniProt P62753); experiment: Inhibition of S6 ribosomal protein in HEK293 cells assessed as reduction in serum-induced S6 phosphorylation at Ser240/244 residue by NanoBiT cell-based immunoassay
[10] = biological target: Eukaryotic translation initiation factor 4E-binding protein 1 (Homo sapiens) (UniProt Q13541); experiment: Inhibition of 4E-BP1 in HEK293 cells assessed as reduction in insulin-induced 4E-BP1 phosphorylation at Ser65 residue by NanoBiT cell-based immunoassay
[11] = biological target: Eukaryotic translation initiation factor 4E-binding protein 1 (Homo sapiens) (UniProt Q13541); experiment: Inhibition of 4E-BP1 in human MCF7 cells assessed as reduction in insulin-induced 4E-BP1 phosphorylation at Ser65 residue by NanoBiT cell-based immunoassay

Sequence of Eukaryotic translation initiation factor 4E-binding protein 1 (Homo sapiens) (Q13541 whole entry): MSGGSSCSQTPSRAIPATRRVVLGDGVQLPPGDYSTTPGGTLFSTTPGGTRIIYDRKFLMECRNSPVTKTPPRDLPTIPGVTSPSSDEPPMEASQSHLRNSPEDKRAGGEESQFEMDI

| inhibition [1] | inhibition [2] | inhibition [3] | inhibition [4] | Structure (SMILES) | also measured |
| --- | --- | --- | --- | --- | --- |
| Active | Active | Active | Active | CC(=O)c1c(C)c2cnc(Nc3ccc(N4CCNCC4)cn3)nc2n(C2CCCC2)c1=O |  |
|  |  |  |  | C[C@]12CC[C@@H]3c4ccc(O)cc4C[C@@H](CCCCCCCCC[S+]([O-])CCCC(F)(F)C(F)(F)F)[C@H]3[C@@H]1CC[C@@H]2O (stereo not given in full) [FULVESTRANT] | Activity [5]: Non-Toxic |
|  |  |  |  | CO[C@H]1C[C@@H]2CC[C@@H](C)[C@@](O)(O2)C(=O)C(=O)N2CCCC[C@H]2C(=O)O[C@H]([C@H](C)C[C@@H]2CC[C@@H](O)[C@H](OC)C2)CC(=O)[C@H](C)/C=C(\C)[C@@H](O)[C@@H](OC)C(=O)[C@H](C)C[C@H](C)/C=C/C=C/C=C/1C | inhibition [6]: Active; inhibition [7]: Active; inhibition [8]: Active; inhibition [9]: Active; inhibition [10]: Active; inhibition [11]: Active |
| Active | Active | Active | Active | CCN(CC)C(=O)c1ccc(Nc2nc(OCC3CCCCC3)c3nc[nH]c3n2)cc1 |  |
